Laboratory results reported in PMC10582678 (Clinical and Translational Science, 2023).

Columns and labels:
[1] = Safety, adverse events, single ascending dose; type: in vivo, human; settings: for AEs / Decreased leukocyte count / Decreased neutrophil count / Increased ALT / Increased blood cholesterol / Increased blood triglycerides / Abdominal discomfort / Constipation / Decreased lymphocyte count / Dermatitis allergic / Dyspepsia / Increased AST / Increased blood bilirubin / Increased blood creatinine / Lethargy / Mouth ulceration / Oropharyngeal pain / Sinus arrythmia / Treatment discontinuation due to AEs / Upper respiratory tract infection: n (%)
Procedure, shortened: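 Safety was monitored by vital signs, clinical laboratory tests, physical examination, 12-lead ECG, AEs and SAEs. AEs were coded with MedDRA 23.1 and graded by CTCAE 5.0. Subjects were discharged 6 days after the last dose, with a follow-up visit 8–14 days after the last dose. The safety set comprised randomized subjects who received active drug or placebo and had post-dose safety data.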

[2] = Preclinical safety in beagles; type: in vivo; settings: stated in introduction
[3] = 27 subjects who received SAD 100 to 800 mg

N#CN1C[C@H](n2nc(-c3ccc(Oc4ccc(Cl)cn4)cc3)c(C(N)=O)c2N)CCC12CC2 [SN1011, 5-amino-3-(4-((5-chloro-2-pyridinyl)oxy)phenyl)-1-((6R)-4-cyano-4-azaspiro[2.5]octan-6-yl)-1H-pyrazole-4-carboxamide]
blood triglycerides increased [1, 3]: 18.5%
neutrophil count decreased [1, 3]: 14.8%
number of AEs [1, 3]: 13
subjects who experienced AEs [1, 3]: 33.3%
white blood cell count decreased [1, 3]: 7.4%
AEs ([1]; SAD 100 mg, any grade): 0
Decreased leukocyte count ([1]; SAD 100 mg, any grade): 0
Decreased neutrophil count ([1]; SAD 100 mg, any grade): 0
Increased ALT ([1]; SAD 100 mg, any grade): 0
Increased blood cholesterol ([1]; SAD 100 mg, any grade): 0
Increased blood triglycerides ([1]; SAD 100 mg, any grade): 0
Abdominal discomfort ([1]; SAD 100 mg): 0
Constipation ([1]; SAD 100 mg): 0
Decreased lymphocyte count ([1]; SAD 100 mg): 0
Dermatitis allergic ([1]; SAD 100 mg): 0
Dyspepsia ([1]; SAD 100 mg): 0
Increased AST ([1]; SAD 100 mg): 0
Increased blood bilirubin ([1]; SAD 100 mg): 0
Increased blood creatinine ([1]; SAD 100 mg): 0
Lethargy ([1]; SAD 100 mg): 0
Mouth ulceration ([1]; SAD 100 mg): 0
Oropharyngeal pain ([1]; SAD 100 mg): 0
Sinus arrythmia ([1]; SAD 100 mg): 0
Treatment discontinuation due to AEs ([1]; SAD 100 mg): 0
Upper respiratory tract infection ([1]; SAD 100 mg): 0
AEs ([1]; SAD 200 mg, any grade): 2 (33.3)
Decreased leukocyte count ([1]; SAD 200 mg, any grade): 0
Decreased neutrophil count ([1]; SAD 200 mg, any grade): 0
Increased ALT ([1]; SAD 200 mg, any grade): 1 (16.7)
Increased blood cholesterol ([1]; SAD 200 mg, any grade): 1 (16.7)
Increased blood triglycerides ([1]; SAD 200 mg, any grade): 2 (33.3)
Abdominal discomfort ([1]; SAD 200 mg): 0
Constipation ([1]; SAD 200 mg): 0
Decreased lymphocyte count ([1]; SAD 200 mg): 0
Dermatitis allergic ([1]; SAD 200 mg): 0
Dyspepsia ([1]; SAD 200 mg): 0
Increased AST ([1]; SAD 200 mg): 0
Increased blood bilirubin ([1]; SAD 200 mg): 0
Increased blood creatinine ([1]; SAD 200 mg): 0
Lethargy ([1]; SAD 200 mg): 0
Mouth ulceration ([1]; SAD 200 mg): 0
Oropharyngeal pain ([1]; SAD 200 mg): 0
Sinus arrythmia ([1]; SAD 200 mg): 0
Treatment discontinuation due to AEs ([1]; SAD 200 mg): 0
Upper respiratory tract infection ([1]; SAD 200 mg): 0
AEs ([1]; SAD 400 mg, any grade): 2 (33.3)
Decreased leukocyte count ([1]; SAD 400 mg, any grade): 0
Decreased neutrophil count ([1]; SAD 400 mg, any grade): 0
Increased ALT ([1]; SAD 400 mg, any grade): 0
Increased blood cholesterol ([1]; SAD 400 mg, any grade): 0
Increased blood triglycerides ([1]; SAD 400 mg, any grade): 2 (33.3)
Abdominal discomfort ([1]; SAD 400 mg): 0
Constipation ([1]; SAD 400 mg): 0
Decreased lymphocyte count ([1]; SAD 400 mg): 0
Dermatitis allergic ([1]; SAD 400 mg): 0
Dyspepsia ([1]; SAD 400 mg): 0
Increased AST ([1]; SAD 400 mg): 0
Increased blood bilirubin ([1]; SAD 400 mg): 0
Increased blood creatinine ([1]; SAD 400 mg): 0
Lethargy ([1]; SAD 400 mg): 0
Mouth ulceration ([1]; SAD 400 mg): 0
Oropharyngeal pain ([1]; SAD 400 mg): 0
Sinus arrythmia ([1]; SAD 400 mg): 0
Treatment discontinuation due to AEs ([1]; SAD 400 mg): 0
Upper respiratory tract infection ([1]; SAD 400 mg): 0
AEs ([1]; SAD 600 mg, any grade): 3 (50.0)
Decreased leukocyte count ([1]; SAD 600 mg, any grade): 1 (16.7)
Decreased neutrophil count ([1]; SAD 600 mg, any grade): 3 (50.0)
Increased ALT ([1]; SAD 600 mg, any grade): 0
Increased blood cholesterol ([1]; SAD 600 mg, any grade): 0
Increased blood triglycerides ([1]; SAD 600 mg, any grade): 0
Abdominal discomfort ([1]; SAD 600 mg): 0
Constipation ([1]; SAD 600 mg): 0
Decreased lymphocyte count ([1]; SAD 600 mg): 0
Dermatitis allergic ([1]; SAD 600 mg): 0
Dyspepsia ([1]; SAD 600 mg): 0
Increased AST ([1]; SAD 600 mg): 0
Increased blood bilirubin ([1]; SAD 600 mg): 0
Increased blood creatinine ([1]; SAD 600 mg): 0
Lethargy ([1]; SAD 600 mg): 0
Mouth ulceration ([1]; SAD 600 mg): 0
Oropharyngeal pain ([1]; SAD 600 mg): 0
Sinus arrythmia ([1]; SAD 600 mg): 0
Treatment discontinuation due to AEs ([1]; SAD 600 mg): 0
Upper respiratory tract infection ([1]; SAD 600 mg): 0
AEs ([1]; SAD 800 mg, any grade): 2 (33.3)
Decreased leukocyte count ([1]; SAD 800 mg, any grade): 1 (16.7)
Decreased neutrophil count ([1]; SAD 800 mg, any grade): 1 (16.7)
Increased ALT ([1]; SAD 800 mg, any grade): 0
Increased blood cholesterol ([1]; SAD 800 mg, any grade): 0
Increased blood triglycerides ([1]; SAD 800 mg, any grade): 1 (16.7)
Abdominal discomfort ([1]; SAD 800 mg): 0
Constipation ([1]; SAD 800 mg): 0
Decreased lymphocyte count ([1]; SAD 800 mg): 0
Dermatitis allergic ([1]; SAD 800 mg): 0
Dyspepsia ([1]; SAD 800 mg): 0
Increased AST ([1]; SAD 800 mg): 0
Increased blood bilirubin ([1]; SAD 800 mg): 0
Increased blood creatinine ([1]; SAD 800 mg): 0
Lethargy ([1]; SAD 800 mg): 0
Mouth ulceration ([1]; SAD 800 mg): 0
Oropharyngeal pain ([1]; SAD 800 mg): 0
Sinus arrythmia ([1]; SAD 800 mg): 0
Treatment discontinuation due to AEs ([1]; SAD 800 mg): 0
Upper respiratory tract infection ([1]; SAD 800 mg): 0
Abdominal discomfort ([1]; SAD All SN1011, N = 27): 0
Constipation ([1]; SAD All SN1011, N = 27): 0
Decreased leukocyte count ([1]; SAD All SN1011, N = 27): 2 (7.4)
Decreased lymphocyte count ([1]; SAD All SN1011, N = 27): 0
Decreased neutrophil count ([1]; SAD All SN1011, N = 27): 4 (14.8)
Dermatitis allergic ([1]; SAD All SN1011, N = 27): 0
Dyspepsia ([1]; SAD All SN1011, N = 27): 0
Increased ALT ([1]; SAD All SN1011, N = 27): 1 (3.7)
Increased AST ([1]; SAD All SN1011, N = 27): 0
Increased blood bilirubin ([1]; SAD All SN1011, N = 27): 0
Increased blood cholesterol ([1]; SAD All SN1011, N = 27): 1 (3.7)
Increased blood creatinine ([1]; SAD All SN1011, N = 27): 0
Increased blood triglycerides ([1]; SAD All SN1011, N = 27): 5 (18.5)
Lethargy ([1]; SAD All SN1011, N = 27): 0
Mouth ulceration ([1]; SAD All SN1011, N = 27): 0
Oropharyngeal pain ([1]; SAD All SN1011, N = 27): 0
Sinus arrythmia ([1]; SAD All SN1011, N = 27): 0
Treatment discontinuation due to AEs ([1]; SAD All SN1011, N = 27): 0
Upper respiratory tract infection ([1]; SAD All SN1011, N = 27): 0
safety profile [2]: acceptable safety profile
